Results as given in ChEMBL document CHEMBL1140409, “Discovery of potent, nonsystemic apical sodium-codependent bile acid transporter inhibitors (Part 2)” (J Med Chem, 2005).

Experiments:
[1] = Amount (dissolved in aqueous Tween-80) in bile of rat was determined by fecal bile acid content for 45 min in a 37 degree C; assay type: ADME, tissue-based, Feces; parameters: concentration or dose not given beside the values; conditions: in vivo, 0.75 h
In short: (§1)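 Male Wistar rats (275–300 g) were gavaged once each morning for 4 days at 5, 0.2 or 0.04 mpk in aqueous 0.2% (v/v) Tween-80 (2 mL/kg). Feces from the final 48 h were homogenized in twice their weight of water. Homogenate was diluted in butanol/water (2:0.6), extracted 45 min at 37 °C, centrifuged, and bile acids (μmol/day) measured enzymatically. Scores compared against a reference analogue at 0.04 mg/kg.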

[2] = target: T1, Ileal sodium/bile acid cotransporter (Homo sapiens, UniProt Q12908); test: In vitro inhibition of ASBT mediated uptake of [14C]taurocholate (5 uM) in baby hamster cells expressing human IBAT; assay type: cell-based
T1 sequence (Q12908 whole entry): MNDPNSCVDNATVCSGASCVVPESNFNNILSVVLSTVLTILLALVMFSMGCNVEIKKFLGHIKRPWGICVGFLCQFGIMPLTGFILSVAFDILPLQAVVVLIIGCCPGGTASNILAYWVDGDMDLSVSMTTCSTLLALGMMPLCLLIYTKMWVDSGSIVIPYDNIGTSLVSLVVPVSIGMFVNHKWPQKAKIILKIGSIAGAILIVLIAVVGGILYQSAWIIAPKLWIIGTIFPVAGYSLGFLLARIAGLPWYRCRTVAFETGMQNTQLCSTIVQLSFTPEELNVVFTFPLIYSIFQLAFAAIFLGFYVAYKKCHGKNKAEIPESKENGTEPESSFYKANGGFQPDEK

[3] = Maximum biliary concentration (dissolved in aqueous Tween-80) was determined on intragastric administration at 5-0.04 mg/kg in […] of rat gavage model; assay type: ADME, organism-based, Bile; parameters: dose 0.04 mg/kg, route […]; conditions: […] (blood), po
[4] = Maximum biliary concentration (dissolved in aqueous Tween-80) was determined on intragastric administration at 5-0.04 mg/kg in portal vein of rat gavage model; assay type: ADME, organism-based, Bile; parameters: dose 0.04 mg/kg, route […]; conditions: po
[5] = Efficacy to increase fecal bile acid excretion; ++ is even more effective; assay type: ADME, tissue-based, Feces; conditions: rat; in short: as §1
[6] = Efficacy to increase fecal bile acid excretion; + is more efficacious; assay type: ADME, tissue-based, Feces; conditions: rat; in short: as §1

SMILES	Activity [1] [%]	IC50 [2] [nM]	Cmax [3] [ng/mL]	Cmax [4] [ng/mL]	Efficacy [5]	Efficacy [6]
CCCCC1(CCCC)CS(=O)(=O)c2ccc(N(C)C)cc2[C@@H](c2ccc(OCC(=O)O)cc2)[C@H]1O	15.04	27	960	–	–	–
CCCCC1(CCCC)CS(=O)(=O)c2ccc(N(C)C)cc2[C@@H](c2ccc(OCCCCC(=O)O)cc2)[C@H]1O	3.3	8.5	5100	1100	Even more effective	–
CCCCC1(CCCC)CS(=O)(=O)c2ccc(N(C)C)cc2[C@@H](c2ccc(OCc3cc[n+](C)cc3)cc2)[C@H]1O	0.03	0.75	–	–	–	More efficacious than analogue 2
CCCCC1(CCCC)CS(=O)(=O)c2ccc(N(C)C)cc2[C@@H](c2ccc(OCc3ccc(C[n+]4ccccc4)cc3)cc2)[C@H]1O	0.03	1	–	–	Even more effective	–
